Reference: ChEMBL document CHEMBL1152467, “Pharmacokinetics and pharmacodynamics of piperaquine in a murine malaria model” (Antimicrob Agents Chemother, 2008)
Active and inactive are the calls of the source. No cut-off for these calls is given here.

Assays:
[1] = test system: Plasmodium berghei; assay: Antiparasitic activity as parasitaemia against Plasmodium berghei ANKA infected Swiss mice (Mus musculus) at 30 mg/kg intraperitoneal dose 64 hrs post infection; format: functional
In short: (§1)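 Male Swiss mice were infected i.p. with 10^7 P. berghei ANKA-parasitized erythrocytes. At 64 h (3-5% parasitemia) they received a single i.p. dose of piperaquine phosphate suspension: 300, 900 or 2,700 μg in 100 μl (about 10, 30, 90 mg/kg). Parasitemia came from May-Grünwald Giemsa tail-blood thin films, counting 30-100 fields (detection limit about 0.002%). Groups had 13-14 mice; controls had 8.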

[2] = test system: Plasmodium berghei; assay: Antiparasitic activity as reduced parasitaemia after 36 hrs against Plasmodium berghei ANKA infected Swiss mice (Mus musculus) at 30 mg/kg intraperitoneal dosed 64 hrs post infection; format: functional; in short: as §1
[3] = Half life in Swiss mice (Mus musculus) infected with Plasmodium berghei ANKA at 90 mg/kg, intraperitoneally administered 64 hrs after infection; format: ADME, organism-based; set-up: dose 90 mg/kg, route intraperitoneal; details: in vivo, ip
In short: (§2)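 P. berghei ANKA-infected male Swiss mice (10^7 parasitized erythrocytes i.p.) got one i.p. dose of 2,700 μg piperaquine phosphate (about 90 mg/kg) in glycerol/phosphate buffer/polysorbate 80 suspension, 64 h post-inoculation. Cardiac blood was drawn from 5 mice per time point, 0 h to […]. Plasma piperaquine was measured by HPLC, with concentrations normalized to 90 mg/kg. Noncompartmental and two-compartment fits (1/y2 weighting) used group means.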

[4] = Terminal half life in human children; format: ADME, organism-based; details: in vivo, read-out: beta t1/2 (converted)
[5] = test system: Mus musculus; assay: Apparent volume of distribution in Swiss mice (Mus musculus) infected with Plasmodium berghei ANKA at 90 mg/kg, intraperitoneally administered 64 hrs after infection; format: ADME, organism-based; set-up: dose 90 mg/kg, route intraperitoneal; details: in vivo, ip; in short: as §2
[6] = Terminal half life in Swiss mice (Mus musculus) infected with Plasmodium berghei ANKA at 90 mg/kg, intraperitoneally by two compartment model assay; format: ADME, organism-based; set-up: dose 90 mg/kg, route intraperitoneal; details: in vivo, ip, read-out: beta t1/2 (converted); in short: as §2
[7] = Plasma concentration in Swiss mice (Mus musculus) infected with Plasmodium berghei ANKA at 90 mg/kg, intraperitoneally administered 64 hrs after infection measured after 60 days; format: ADME, organism-based; set-up: dose 90 mg/kg, route intraperitoneal; details: ip; in short: as §2
[8] = test system: Plasmodium berghei; assay: Antiparasitic activity as survival at day 30 against Plasmodium berghei ANKA infected Swiss mice (Mus musculus) at 30 mg/kg intraperitoneal dose 64 hrs post infection; format: functional
In short: (§3)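 Male Swiss mice (5–6 weeks) inoculated i.p. with 10^7 P. berghei ANKA-parasitized erythrocytes. At 64 h (3–5% parasitemia), each received a single i.p. 100 μl PQP suspension in 50% glycerol, 30% phosphate buffer (pH 7.1) and 20% polysorbate 80. Parasitemia was followed on tail-vein Giemsa smears. Mice were euthanized at >40% parasitemia or >10% weight loss within 24 h. Groups of 14 treated, 8 controls.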

[9] = Terminal half life in adult human; format: ADME, organism-based; details: in vivo, read-out: beta t1/2 (converted)
[10] = Toxicity in mouse; format: organism-based; details: in vivo
[11] = AUC in Swiss mice (Mus musculus) infected with Plasmodium berghei ANKA at 90 mg/kg, intraperitoneally administered 64 hrs after infection; format: ADME, organism-based; set-up: dose 90 mg/kg, route intraperitoneal; details: plasma, ip; in short: as §2
[12] = Plasma concentration in Swiss mice (Mus musculus) infected with Plasmodium berghei ANKA at 90 mg/kg, intraperitoneally administered 64 hrs after infection measured after 30 days; format: ADME, organism-based; set-up: dose 90 mg/kg, route intraperitoneal; details: ip; in short: as §2
[13] = test system: Plasmodium berghei; assay: Antiparasitic activity as survival at day 30 against Plasmodium berghei ANKA infected Swiss mice (Mus musculus) at 20-30 mg/kg intraperitoneal dose 64 hrs post infection; format: functional
[14] = AUC in healthy Swiss mouse at 90 mg/kg, ip; format: ADME, organism-based; set-up: dose 90 mg/kg, route intraperitoneal; details: plasma
In short: (§4)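 Uninfected male Swiss mice (6 weeks old) received a single i.p. dose of 2,700 μg piperaquine phosphate suspension (about 90 mg/kg). Cardiac-puncture blood was collected under pentobarbitone from n = 5 per time, 0 h to 25 days. Lithium heparin plasma was assayed by HPLC and normalized to a 90 mg/kg dose. Mean profiles were analysed noncompartmentally and by a two-compartment model (1/y2 weighting).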

[15] = test system: Mus musculus; assay: Apparent volume of distribution in healthy Swiss mouse at 90 mg/kg, ip; format: ADME, organism-based; set-up: dose 90 mg/kg, route intraperitoneal; details: in vivo; in short: as §4
[16] = Plasma concentration in Swiss mice (Mus musculus) infected with Plasmodium berghei ANKA at 90 mg/kg, intraperitoneally administered 64 hrs after infection measured after 2 hrs; format: ADME, organism-based; set-up: dose 90 mg/kg, route intraperitoneal; details: ip; in short: as §2
[17] = test system: Mus musculus; assay: Plasma concentration in Swiss mice (Mus musculus) infected with Plasmodium berghei ANKA at 90 mg/kg, intraperitoneally administered 64 hrs after infection measured after 2 to 7 days; format: ADME, organism-based; set-up: dose 90 mg/kg, route intraperitoneal; details: in vivo, ip; in short: as §2
[18] = Apparent clearance in healthy Swiss mouse at 90 mg/kg, ip; format: ADME, organism-based; set-up: dose 90 mg/kg, route intraperitoneal; details: in vivo; in short: as §4
[19] = test system: Plasmodium berghei; assay: Antiparasitic activity as survival at day 30 against Plasmodium berghei ANKA infected Swiss mice (Mus musculus) at 10 mg/kg intraperitoneal dose 64 hrs post infection; format: functional; in short: as §3
[20] = Apparent clearance in Swiss mice (Mus musculus) infected with Plasmodium berghei ANKA at 90 mg/kg, intraperitoneally administered 64 hrs after infection; format: ADME, organism-based; set-up: dose 90 mg/kg, route intraperitoneal; details: in vivo, ip; in short: as §2
[21] = test system: Plasmodium berghei; assay: Antiparasitic activity as parasitaemia after 36 hrs against Plasmodium berghei ANKA infected Swiss mice (Mus musculus) at 90 mg/kg intraperitoneal dose 64 hrs post infection; format: functional; in short: as §1
[22] = Plasma concentration in Swiss mice (Mus musculus) infected with Plasmodium berghei ANKA at 90 mg/kg, intraperitoneally administered 64 hrs after infection measured after 36 hrs; format: ADME, organism-based; set-up: dose 90 mg/kg, route intraperitoneal; details: ip; in short: as §2
[23] = test system: Plasmodium berghei; assay: Antimalarial activity against chloroquine-sensitive Plasmodium berghei by Peters 4 day test; details: 96 h
[24] = Half life in healthy Swiss mouse at 90 mg/kg, ip; format: ADME, organism-based; set-up: dose 90 mg/kg, route intraperitoneal; details: in vivo; in short: as §4
[25] = Terminal half life in healthy Swiss mouse at 90 mg/kg, ip by two compartment model assay; format: ADME, organism-based; set-up: dose 90 mg/kg, route intraperitoneal; details: in vivo, read-out: beta t1/2 (converted); in short: as §4
[26] = Initial half life in healthy Swiss mouse at 90 mg/kg, ip by two compartment model assay; format: ADME, organism-based; set-up: dose 90 mg/kg, route intraperitoneal; details: in vivo, read-out: alphat1/2 (converted); in short: as §4
[27] = Initial half life in Swiss mice (Mus musculus) infected with Plasmodium berghei ANKA at 90 mg/kg, intraperitoneally by two compartment model assay; format: ADME, organism-based; set-up: dose 90 mg/kg, route intraperitoneal; details: in vivo, ip, read-out: alphat1/2 (converted); in short: as §2
[28] = test system: Plasmodium berghei; assay: Antiparasitic activity as parasitaemia at day 60 against Plasmodium berghei ANKA infected Swiss mice (Mus musculus) at 90 mg/kg intraperitoneal dose 64 hrs post infection; format: functional; in short: as §1
[29] = test system: Plasmodium berghei; assay: Antiparasitic activity as reduced parasitaemia at day 22-30 against Plasmodium berghei ANKA infected Swiss mice (Mus musculus) at 30 mg/kg intraperitoneal dose 64 hrs post infection; format: functional; set-up: scale not given: the % may be the effect or the level left; in short: as §1
[30] = test system: Plasmodium berghei; assay: Antiparasitic activity as parasitaemia against Plasmodium berghei ANKA infected Swiss mice (Mus musculus) at 10 mg/kg intraperitoneal dose 64 hrs post infection; format: functional; in short: as §1
[31] = test system: Plasmodium berghei; assay: Antiparasitic activity as median survival time against Plasmodium berghei ANKA infected Swiss mice (Mus musculus) at 10 mg/kg intraperitoneal dose 64 hrs post infection; format: functional; in short: as §3
[32] = test system: Plasmodium berghei; assay: Antiparasitic activity as reduced parasitaemia after 36 hrs against Plasmodium berghei ANKA infected Swiss mice (Mus musculus) at 10 mg/kg intraperitoneal dosed 64 hrs post infection; format: functional
In short: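 Male Swiss mice (5–6 weeks) infected i.p. with 10^7 P. berghei ANKA-parasitized erythrocytes from BALB/c donor blood diluted in citrate-phosphate-dextrose. Single i.p. dose given at 64 h, suspended in 50% glycerol/30% phosphate buffer pH 7.1/20% polysorbate 80, 100 µl. n = 14; vehicle controls n = 8. Parasitemia counted on methanol-fixed, May-Grünwald Giemsa tail-vein smears, expressed as fold decline from predose level.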

[33] = test system: Plasmodium berghei; assay: Antiparasitic activity as parasitaemia at day 16 against Plasmodium berghei ANKA infected Swiss mice (Mus musculus) at 90 mg/kg intraperitoneal dose 64 hrs post infection; format: functional; in short: as §1
[34] = test system: Plasmodium berghei; assay: Antiparasitic activity as peripheral parasitaemia 2 weeks after day 60 reinfection against Plasmodium berghei ANKA infected Swiss mice (Mus musculus) at 90 mg/kg intraperitoneal dose 64 hrs post infection; format: functional
In short: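 Swiss mice given a single i.p. 90 mg/kg piperaquine phosphate 64 h after P. berghei ANKA infection were reinoculated i.p. with 10^7 parasitized erythrocytes on day 60. Age-matched previously uninfected mice (untreated, vehicle, or drug on day 0) were inoculated alongside. Parasitemia was read daily from Giemsa-stained tail-blood films for 2 weeks.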

[35] = test system: Plasmodium berghei; assay: Antiparasitic activity as parasitaemia after 4 days against Plasmodium berghei ANKA infected Swiss mice (Mus musculus) at 90 mg/kg intraperitoneal dose; format: functional; in short: as §1
[36] = test system: Plasmodium berghei; assay: Antiparasitic activity as mean parasitaemia after 22 days against Plasmodium berghei ANKA infected Swiss mice (Mus musculus) at 30 mg/kg intraperitoneal dose 64 hrs post infection; format: functional; in short: as §1
[37] = test system: Plasmodium berghei; assay: Antiparasitic activity as median survival time after 30 days against Plasmodium berghei ANKA infected Swiss mice (Mus musculus) at 30 mg/kg intraperitoneal dose 64 hrs post infection; format: functional; in short: as §3
[38] = test system: Plasmodium berghei; assay: Antiparasitic activity as reduced parasitaemia against Plasmodium berghei ANKA infected Swiss mice (Mus musculus) at 30 mg/kg intraperitoneal dose 64 hrs post infection; format: functional, organism-based; set-up: dose 30 mg/kg; in short: as §1
[39] = test system: Plasmodium berghei; assay: Antiparasitic activity as reduced parasitaemia against Plasmodium berghei ANKA infected Swiss mice (Mus musculus) at 90 mg/kg intraperitoneal dose 64 hrs post infection; format: functional, organism-based; set-up: dose 90 mg/kg; in short: as §1
[40] = test system: Plasmodium berghei; assay: Antiparasitic activity as reduced parasitaemia after 24 hrs against Plasmodium berghei ANKA infected Swiss mice (Mus musculus) at 30 mg/kg intraperitoneal dose 64 hrs post infection; format: functional, organism-based; set-up: dose 30 mg/kg; in short: as §1
[41] = test system: Plasmodium berghei; assay: Antiparasitic activity as reduced parasitaemia against Plasmodium berghei ANKA infected Swiss mice (Mus musculus) at 10 mg/kg intraperitoneal dose 64 hrs post infection; format: functional, organism-based; set-up: dose 10 mg/kg; in short: as §1
[42] = test system: Plasmodium berghei; assay: Antiparasitic activity as reduced parasitaemia at day 3 against Plasmodium berghei ANKA infected Swiss mice (Mus musculus) at 30 mg/kg intraperitoneal dose 64 hrs post infection; format: functional, organism-based; set-up: dose 30 mg/kg; in short: as §1

C[C@H]1[C@@H](O)O[C@@H]2O[C@@]3(C)CC[C@H]4[C@H](C)CC[C@@H]1[C@@]24OO3 [ARTENIMOL]
Activity [1]: 4.6%
fold change (FC) [2]: 11.9

Clc1ccc2c(N3CCN(CCCN4CCN(c5ccnc6cc(Cl)ccc56)CC4)CC3)ccnc2c1 [PIPERAQUINE]
half-life [3]: 16.1 days
half-life [4]: 14 days
Vd [5]: 1059 L/kg
half-life [6]: 15.4 days
concentration at 1440 h [7]: 3 ng/mL
Activity [8]: 70%
half-life [9]: 23 days
LD50 [10]: 1100 mg/kg
AUC at 64 h [11]: 27300 ng·h/mL
concentration at 720 h [12]: > 10 ng/mL
Activity [13]: 50%
AUC [14]: 33500 ng·h/mL
Vd [15]: 956 L/kg
concentration at 2 h [16]: 250 ng/mL
Cp [17]: 20 ng/mL
CL/F [18]: 25.8 mL/min/kg
Activity [19]: 0%
CL/F [20]: 31.7 mL/min/kg
Activity [21]: 0.002%
concentration at 36 h [22]: 45 ng/mL
ED50 [23]: 4.5 mg/kg
half-life [24]: 17.8 days
half-life [25]: 20.7 days
half-life [26]: 0.59 days
half-life [27]: 0.35 days

Clc1ccc2c(N3CCN(CCCN4CCN(c5ccnc6cc(Cl)ccc56)CC4)CC3)ccnc2c1.O=P(O)(O)O [PIPERAQUINE PHOSPHATE]
Activity [28]: < 0.1%
Activity [29]: 0.1%
Activity [30]: 1.5%
Activity [31]: 10 days
fold change (FC) [32]: 12.8
Activity [33]: 1.8%
Activity [34]: <1%
Activity [35]: >10%
Activity [36]: 11%
Activity [37]: 54 days

Clc1ccc2c(N3CCN(CCCN4CCN(c5ccnc6cc(Cl)ccc56)CC4)CC3)ccnc2c1
Activity [38]: Active
Activity [39]: Active
Activity [40]: Active
Activity [41]: Active
Activity [42]: Active
